The text below walks through data of ChEMBL document CHEMBL4392831, “Discovery of a novel class of potent and selective tetrahydroindazole-based sigma-1 receptor ligands” (Bioorg Med Chem, 2019).

Each structure is given as a SMILES string. Bounds are passed on as bounds.

The target in data set [1] is Sigma intracellular receptor 2 (Homo sapiens, UniProt Q5BJF2). Kind of data set: Displacement of [3H]-DTG from sigma2 receptor (unknown origin) after 120 mins in presence of sigma1 […] (+)-SKF10047 by microbeta scintillation counting method. A digest of the protocol:
(§1)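 Radioligand binding run by an external screening program; sigma-1 tracer [3H]-pentazocine, sigma-2 tracer [3H]-DTG. Each compound first tested at a single 10 μM concentration. Those giving >50% inhibition were then titrated over a dose range to derive pKi.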
A general note: In a radioligand displacement assay an active substance lowers the binding of a labelled ligand.

The target of data set [2] is T1, Sigma non-opioid intracellular receptor 1 (Homo sapiens, UniProt Q99720). As to the kind of experiment: Displacement of [3H]-(+)-pentazocine from sigma1 receptor (unknown origin) expressed in HEK293 cell membranes after 120 mins by microbeta scintillation counting method. In a few lines:
as §1

Data set [3] can be described thus: Displacement of [3H]-DTG from sigma2 receptor in guinea pig brain membranes after 120 mins in presence of sigma1 […] (+)-SKF10047 by microbeta scintillation counting method. It counts as cell membranes, Cavia porcellus.
Data set [4] in a line: Thermodynamic solubility in pH 7.4 PBS buffer incubated for 16 hrs by UV-absorption spectroscopy. It is filed as physicochemical. Conditions: pH 7.4, 16 h. A digest of the protocol: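 A standard curve per compound was built from UV absorbance of acetonitrile dilutions (500 to 0.9 μM, DMSO held at 0.5%) made from DMSO stock. For the sample, 1 mg compound in 1 mL PBS pH 7.4 was stirred at 500 rpm for 16 h at room temperature, then equilibrated 30 min and passed through a 0.2 μm filter. Filtrate UV absorbance was read on a plate reader and solubility extrapolated from the curve.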

The species entered for a further data set is Homo sapiens. As to the kind of experiment: Selectivity for sigma1 receptor (unknown origin) over sigma2 receptor (unknown origin).
A short description of data set [5]: Stability in mouse liver microsomes assessed as parent compound remaining at 10 uM in presence of NADPH incubated for 60 mins at 37 degC by UPLC/MS analysis. It counts as ADME, Microsome. As to conditions: 1 h. In a few lines:
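Mouse liver microsomes at 0.4 mg/mL with NADPH cofactor in phosphate buffer (0.5 M), compound at 10 μM, verapamil control. T0 sample quenched at once; others shaken 60 min at 37 °C, then stopped with 2 volumes ice-cold acetonitrile. After centrifugation, parent quantified by UPLC/MS in SRM mode. % remaining = (conc at 60 min / conc at 0 min) ×100. Duplicate runs, mean reported.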

The target of data set [6] is T1, Sigma non-opioid intracellular receptor 1. Kind of data set: Displacement of [3H]-(+)-pentazocine from recombinant human sigma1 receptor expressed in HEK293 cell membranes after 120 mins by microbeta scintillation counting method.

Sigma intracellular receptor 2, sequence (Q5BJF2 whole entry): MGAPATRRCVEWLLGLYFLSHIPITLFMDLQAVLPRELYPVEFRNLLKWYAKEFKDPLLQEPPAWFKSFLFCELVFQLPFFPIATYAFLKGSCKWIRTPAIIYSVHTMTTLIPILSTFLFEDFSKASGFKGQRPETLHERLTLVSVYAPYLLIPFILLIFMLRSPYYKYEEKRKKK
T1 sequence (Q99720 whole entry): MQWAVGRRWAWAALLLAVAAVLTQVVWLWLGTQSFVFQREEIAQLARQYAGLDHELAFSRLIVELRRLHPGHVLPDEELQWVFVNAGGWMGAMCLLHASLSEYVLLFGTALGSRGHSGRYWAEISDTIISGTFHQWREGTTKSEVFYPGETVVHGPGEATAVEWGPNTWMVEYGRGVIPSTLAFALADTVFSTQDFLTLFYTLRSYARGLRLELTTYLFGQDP

`O=C(c1c2c(nn1-c1ccccc1)CCC(NCc1ccccc1)C2)N1CCCCC1` (stereo unspecified): the figures for the Ki in data set [1] (read-out: pKi (converted)) and in data set [2] were 126 nM and 39.8 nM, respectively.
Take `Clc1ccc(Cn2cc(NCCN3CCOCC3)nn2)cc1Cl`: in data set [3], the Ki is over 10000 nM.
In turn, `O=C(c1c2c(nn1-c1ccccc1)CCC(NCCc1ccc(C(F)(F)F)cc1)C2)N1CCCCC1` (stereo unspecified) had a Ki in data set [2] of 200 nM.
`O=C(c1nn(-c2ccccc2)c2c1CC(NCCc1ccc(F)cc1)CC2)N1CCCCC1` (stereo unspecified): the values for the Ki in data set [1] (read-out: pKi (converted)) and in data set [2] were 100 nM and 126 nM, respectively.
With `O=C(c1c2c(nn1-c1ccc(F)cc1)CCC(NCc1ccc(F)cc1)C2)N1CCCCC1` (stereo unspecified), the Ki in data set [1] (read-out: Ki) is over 10000 nM. The same compound gave a Therm solubility in data set [4] of 110 µM. The Selectivity ratio in the data set listed under Homo sapiens is over 500. In addition, in data set [5], the Stability amounted to 25%.
With `Cc1ccccc1NC(=N)Nc1ccccc1C` [DITOLYLGUANIDINE], the Ki in data set [3] stood at 28.4 nM.
`O=C(c1c2c(nn1-c1ccccc1)CCC(NCCc1ccc3c(c1)OCO3)C2)N1CCCCC1` (stereo unspecified): the Ki was 31.6 nM in data set [1] (read-out: pKi (converted)) and 63.1 nM in data set [2]. The same compound registered a Therm solubility in data set [4] of 655 µM. The Stability in data set [5] was 24%.
On to `O=C(c1nn(-c2ccccc2)c2c1CC(NCCc1ccc3c(c1)OCO3)CC2)N1CCCCC1` (stereo unspecified), for which the figures for the Ki in data set [1] (read-out: pKi (converted)) and in data set [2] were 316 nM and 501 nM, respectively.
`O=C(c1nn(-c2ccccc2)c2c1CC(NCCc1ccc(C(F)(F)F)cc1)CC2)N1CCCCC1` (stereo unspecified): in data set [2], the Ki was 316 nM.
In the case of `O=C(c1c2c(nn1-c1ccc(F)cc1)CCC(NCCc1ccncc1)C2)N1CCCCC1` (stereo unspecified), in data set [5], the Stability is recorded as 21%. In data set [2], this compound had a Ki of 100 nM.
Take `Cc1nc(-c2ccc(Cl)cc2)nc(OCCCN2CCCCC2)c1Cl`: the Ki in data set [3] was found to be 1420 nM; in data set [6], 1.1 nM.
As for `O=C(c1c2c(nn1-c1ccccc1)CCC(NCc1ccc(F)cc1)C2)N1CCCCC1` (stereo unspecified), the values for the Ki in data set [1] (read-out: pKi (converted)) and in data set [2] were 158 nM and 31.6 nM, respectively. In data set [4], this compound showed a Therm solubility of 508 µM. Further, the Stability in data set [5] is 7%.
As to `O=C(c1c2c(nn1-c1ccc(O)cc1)CCC(NCCc1ccccc1)C2)N1CCCCC1` (stereo unspecified), the Ki in data set [1] (read-out: pKi (converted)) is 251 nM; in data set [2] it was 316 nM.
In the same order, the values of `CCCn1nc(C(=O)N(C)C)c2c1CCC(NCCc1ccc(C(F)(F)F)cc1)C2` (stereo unspecified) are 631 nM and 2510 nM.
In data set [2], `O=C(c1nn(-c2ccccc2)c2c1CC(NCCc1cccc(O)c1)CC2)N1CCCCC1` (stereo unspecified) had a Ki of 200 nM.
Turning to `CCCn1nc(C(=O)N(C)C)c2c1CCC(NCc1ccc(F)cc1)C2` (stereo unspecified), in data set [1] (read-out: pKi (converted)), the Ki was 2000 nM. In data set [4], this compound registered a Therm solubility of 1780 µM. Moreover, the Stability in data set [5] is 21%.
Regarding `CCCn1nc(C(=O)N2CCCCC2)c2c1CCC(NCCc1ccc(O)cc1)C2` (stereo unspecified), the Ki in data set [1] (read-out: pKi (converted)) is 251 nM.
Regarding `O=C(c1nn(-c2ccccc2)c2c1CC(NCc1ccccc1)CC2)N1CCCCC1` (stereo unspecified), the Ki was 501 nM in data set [1] (read-out: pKi (converted)) and 631 nM in data set [2]. For the same compound, the Therm solubility in data set [4] was found to be 1570 µM. Also, the Stability in data set [5] was found to be 0.3%.
As to `CC(C)=CCN1CC[C@]2(C)c3cc(O)ccc3C[C@H]1[C@H]2C` [(+)-PENTAZOCINE], the Ki in data set [3] worked out at 1540 nM.
As for `NC(=O)c1ccc(-n2nc3c(c2C(=O)N2CCCCC2)CC(NCCc2ccccc2)CC3)cc1` (stereo unspecified), the Ki in data set [2] was 631 nM.
Turning to `CCCn1nc(C(=O)N(C)C)c2c1CCC(NCCc1ccc3c(c1)OCO3)C2` (stereo unspecified), the Ki in data set [1] (read-out: pKi (converted)) is 398 nM; in data set [2] it was 501 nM.
`c1ccc(OCc2cc(OC[C@@H]3CCCN3)no2)cc1`: the Ki in data set [3] turned out to be 1310 nM; in data set [6], 4.1 nM.
On to `O=C(c1nn(Cc2ccccc2)c2c1CC(NCc1ccc(F)cc1)CC2)N1CCCCC1` (stereo unspecified), for which the Ki in data set [2] was 251 nM.
